The source of these data is ChEMBL document CHEMBL4020790, “Quinazolinone derivatives as inhibitors of homologous recombinase RAD51” (Bioorg Med Chem Lett, 2017).

One assay has as its system HCC1937. Description: Cytotoxicity against human HCC1937 cells assessed as decrease in cell viability after 120 hrs by MTS assay. It is filed as functional, cell-based. The settings on record: HCC1937, 120 h.
In assay [1] the test system is MDA-MB-231. Description: Cytotoxicity against human MDA-MB-231 cells assessed as decrease in cell viability at 10 uM in presence of 6-Gy gamma-irradiation measured up to 120 hrs by CellTiter96 AQueous one solution cell proliferation assay. It is filed as functional, cell-based. Put shortly:
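MDA-MB-231 cells given 10 μM compound with or without 6 Gy irradiation; proliferation followed over a 120 h time course and expressed as mean % proliferation from 3 independent experiments; area under the curve calculated from the proliferation data.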

The subject of a further assay is MDA-MB-468. Description: Cytotoxicity against human MDA-MB-468 cells assessed as decrease in cell viability after 120 hrs by MTS assay. It is filed as functional, cell-based. To be noted: MDA-MB-468, 120 h.
Another assay concerns MDA-MB-436. Description: Cytotoxicity against human MDA-MB-436 cells assessed as decrease in cell viability after 120 hrs by MTS assay. It is filed as functional, cell-based. To be noted: MDA-MB-436, 120 h.
Assay [2] deals with T1, DNA repair protein RAD51 homolog 1 (Homo sapiens) (UniProt Q06609).
T1 sequence (whole entry): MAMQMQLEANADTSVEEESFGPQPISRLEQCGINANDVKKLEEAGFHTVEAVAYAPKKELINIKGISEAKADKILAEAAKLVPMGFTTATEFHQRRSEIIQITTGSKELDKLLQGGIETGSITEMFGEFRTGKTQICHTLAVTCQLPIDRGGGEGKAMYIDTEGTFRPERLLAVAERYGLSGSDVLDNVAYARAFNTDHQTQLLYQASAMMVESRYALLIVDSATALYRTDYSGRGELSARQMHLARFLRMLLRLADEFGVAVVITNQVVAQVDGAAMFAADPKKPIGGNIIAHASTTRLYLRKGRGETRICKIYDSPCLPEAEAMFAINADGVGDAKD
Description: Inhibition of RAD51 in human MDA-MB-231 cells assessed as reduction in DNA damage-induced RAD51 foci formation at 10 uM incubated for 16 hrs followed by 6-Gy gamma-irradiation measured after 6 hrs by immunofluoresent assay. It is filed as cell-based. Summed up: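 MDA-MB-231 cells given 10 μM compound, then 6 Gy irradiation; RAD51 foci scored by immunofluorescence, with the read-out taken as the ratio of RAD51-positive to γH2AX-positive cells.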

For the next assay, the system named is Hs-578T. Description: Cytotoxicity against human Hs578T cells assessed as decrease in cell viability after 120 hrs by MTS assay. It is filed as functional, cell-based.
In another assay the test system is SUM-159-PT. Description: Cytotoxicity against human SUM159PT cells assessed as decrease in cell viability after 120 hrs by MTS assay. It is filed as functional, cell-based.
Assay [3] concerns MDA-MB-231. Description: Cytotoxicity against human MDA-MB-231 cells assessed as decrease in cell viability at 10 uM measured up to 120 hrs by CellTiter96 AQueous one solution cell proliferation assay. It is filed as functional, cell-based. Put shortly:
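MDA-MB-231 cells exposed to 10 μM compound with or without 6 Gy irradiation; proliferation followed over a 120 h time course and expressed as mean % proliferation from 3 independent experiments; area under the curve derived from the proliferation data.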

A further assay relates to BT-549. Description: Cytotoxicity against human BT549 cells assessed as decrease in cell viability after 120 hrs by MTS assay. To be noted: BT-549, 120 h. It is filed as functional, cell-based.
Another assay has as its system MCF-10A. Description: Cytotoxicity against human MCF10A cells assessed as decrease in cell viability after 120 hrs by MTS assay. It is filed as cell-based.
The target of assay [4] is T1, DNA repair protein RAD51 homolog 1 (Homo sapiens). Description: Binding affinity to recombinant human RAD51 at 100 uM by SPR method.
Assay [5] relates to MDA-MB-231. Description: Cytotoxicity against human MDA-MB-231 cells assessed as decrease in cell viability after 120 hrs by MTS assay. It is filed as functional, cell-based. To be noted: MDA-MB-231, 120 h.

pIC50: −log10 of the molar value. Activity calls are given as the source filed them. The rule behind the calls is not given here.

For `O=c1c2ccccc2nc(/C=C/c2cccnc2)n1Cc1ccc(Cl)cc1`, the pIC50 in the assay on HCC1937 was 4.86; in the assay on MDA-MB-468, 5.24; in the assay with MDA-MB-436 it was 5.39; with Hs-578T it was 5.38; in the assay with SUM-159-PT, 5.26; with BT-549, 5.19. For the same compound, the pIC50 was 4.32 in the assay with MCF-10A and 5.17 in the assay on MDA-MB-231 [5]. Besides, the result (in the assay on MDA-MB-231 [1]; in assay [4]) was Active. Also, the inhibition entry in assay [2] was “Active”. The outcome in the assay with MDA-MB-231 [3] was inactive.

As to `O=c1c2ccccc2nc(/C=C/c2cccnc2)n1CC1CCCCC1`, in [2], the inhibition result is “Active”.

`O=c1c2ccccc2nc(/C=C/c2cccnc2)n1Cc1ccccc1`: the pIC50 in the assay with HCC1937 was 4.05; in the assay on MDA-MB-468, 4.99; with MDA-MB-436, 5.24; in the assay with Hs-578T, 5.02; in the assay on SUM-159-PT, 4.08; in the assay on BT-549, 4.45. The pIC50 was 4.32 in the assay on MCF-10A and 4.95 in the assay with MDA-MB-231 [5]. In addition, in the assay on MDA-MB-231 [1], the outcome was Active.
